Measurements reported in paper PMC7805566 (Medicinal Chemistry Research, 2021).
Values after ≈ are worked out from the molar mass of the structure shown.

Columns and labels:
[1] = test system: M. tuberculosis H37Rv; assay: MIC against Mtb H37Rv, microplate alamar blue assay; format: cell-based, Mycobacterium tuberculosis; details: for MIC: Mycobacterium tuberculosis, H37RV
[2] = Microsomal stability, mouse liver microsomes; format: in vitro ADME
Outline: (§1)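 The test compound, taken from a 10 mM DMSO stock and diluted to 100 μM in DMSO, was added to mouse or human liver microsomes and preincubated at 37 °C for 5 min. The reaction was started with buffer/NADPH working solution (5 mM); samples without NADPH were the negative controls. Aliquots at 0 and 30 min were quenched with internal standard, centrifuged at 4 °C, and measured by LC-MS/MS.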

[3] = In vivo pharmacokinetic profiles in male ICR mice; details: for AUC(0-t) / Cmax / Tmax / Vd / clearance / half-life / bioavailability: male, ICR, mouse, plasma; for bioavailability: oral
Outline: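 SPF male ICR mice (22–23 g), three per route. Oral 10 mg/kg (1.0 mg/mL in 0.5% carboxymethyl cellulose/0.5% Tween 80); i.v. 2 mg/kg (0.4 mg/mL in 20% HP-β-CD with 4 mol/L HCl). Plasma extracted 20:1 with acetonitrile containing internal standard; LC-MS/MS, C18, isocratic acetonitrile/water 80:20 with 0.1% formic acid. Non-compartmental parameters; F = (AUCp.o.×dosei.v.)/(AUCi.v.×dosep.o.).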

[4] = Metabolic stability in liver microsomes; format: in vitro ADME; details: mouse and human liver microsomes, without NADPH
Outline: as §1

[5] = Microsomal stability, human liver microsomes; format: in vitro ADME
Outline: as §1

[6] = test system: Vero cells
[7] = liver microsomes, previous reports ref 30; cited from earlier work
[8] = Mouse (% remaining at 30 min) With NADPH, with NADPH
[9] = Mouse (% remaining at 30 min) Without NADPH, without NADPH
[10] = Human (% remaining at 30 min) With NADPH, with NADPH
[11] = Human (% remaining at 30 min) Without NADPH, without NADPH

Structure (SMILES) | MIC [1] [µM] | remaining at 0.5 h, 1 µM [2, 8] [%] | remaining at 0.5 h, 1 µM [2, 9] [%] | AUC(0-t) ([3]; iv, 2 mg/kg) [ng·h/mL] | Cmax ([3]; iv, 2 mg/kg) [ng/mL] | Tmax ([3]; iv, 2 mg/kg) [min] | Vd ([3]; iv, 2 mg/kg) [L/kg] | clearance ([3]; iv, 2 mg/kg) [mL/min/kg] | half-life ([3]; iv, 2 mg/kg) [min] | bioavailability ([3]; 10 mg/kg) [%] | AUC(0-t) ([3]; po, 10 mg/kg) [ng·h/mL] | Cmax ([3]; po, 10 mg/kg) [ng/mL] | Tmax ([3]; po, 10 mg/kg) [min] | half-life ([3]; po, 10 mg/kg) [min] | metabolism in the absence of NADPH (in words) [4] | remaining at 0.5 h, 1 µM [5, 10] [%] | remaining at 0.5 h, 1 µM [5, 11] [%] | further results
N#Cc1cc(C(F)(F)F)cc2c(=O)nc(N3CCN(CC4CCCC4)CC3)sc12 [Compound 1c, 2-(4-(cyclopentylmethyl)piperazin-1-yl)-4-oxo-6-(trifluoromethyl)-4H-benzo[e][1,3]thiazine-8-carbonitrile] | 0.2 (≈ 0.0845 µg/mL) |  |  |  |  |  |  |  |  |  |  |  |  |  |  |  |  | 
N#Cc1cc(C(F)(F)F)cc2c(=O)nc(N3CCN(CC4CCCCC4)CC3)sc12 [Compound 1d, 2-(4-(cyclohexylmethyl)piperazin-1-yl)-4-oxo-6-(trifluoromethyl)-4H-benzo[e][1,3]thiazine-8-carbonitrile] | 0.13 (≈ 0.0567 µg/mL) | 38.6 | 96.4 | 445 | 1340 | 1.98 | 11.3 | 71.2 | 110 | 7.8 | 174 | 110 | 15 | 104 | neither macozinone nor 1d were metabolized | 26.3 | 102 | increase in the volume of distribution (V) relative to macozinone ([3]; i.v. dosing, mice): 2.0 fold; decrease of oral bioavailability relative to macozinone ([3]; mice): twofold; maximum plasma concentration ([3]; oral dosing, male ICR mice): 240 nM; cytotoxicity (in words) [6]: no cytotoxicity
N#Cc1cc(C(F)(F)F)cc2c(=O)nc(N3CCN(CC4CCOC4)CC3)sc12 (centres unmarked) [Compound 1e, 4-Oxo-2-(4-((tetrahydrofuran-3-yl)methyl)piperazin-1-yl)-6-(trifluoromethyl)-4H-benzo[e][1,3]thiazine-8-carbonitrile] |  |  |  |  |  |  |  |  |  |  |  |  |  |  |  |  |  | loss of potency relative to cyclopentyl methyl 1c ([1]; Mtb H37Rv MIC): 10 fold
N#Cc1cc(C(F)(F)F)cc2c(=O)nc(N3CCN(CC4COC4)CC3)sc12 [Compound 1f, 2-(4-(oxetan-3-ylmethyl)piperazin-1-yl)-4-oxo-6-(trifluoromethyl)-4H-benzo[e][1,3]thiazine-8-carbonitrile] |  |  |  |  |  |  |  |  |  |  |  |  |  |  |  |  |  | antimycobacterial activity (in words) ([1]; Mtb H37Rv): inactive
O=c1nc(N2CCN(CC3CCCCC3)CC2)sc2c([N+](=O)[O-])cc(C(F)(F)F)cc12 [Macozinone, reference compound] |  | 50.7 | 102 | 423 | 1230 | 1.98 | 5.64 | 75.8 | 51.6 | 16.7 | 354 | 251 | 15 | 101 | neither macozinone nor 1d were metabolized | 46.8 | 101 | half-life (metabolic stability) [7]: 34 to 43 min
